# Test results published in ChEMBL document CHEMBL3739413, “Discovery of substituted-2,4-dimethyl-(naphthalene-4-carbonyl)amino-benzoic acid as potent and selective EP4 antagonists” (Bioorg Med Chem Lett, 2016).
# What was measured:
# [1] = molecular target: T1, Prostaglandin E2 receptor EP4 subtype (Homo sapiens, UniProt P35408); test: Antagonist activity at human EP4 receptor
# [2] = molecular target: T1, Prostaglandin E2 receptor EP4 subtype; test: Antagonist activity at EP4 receptor in human whole blood assessed as reversal of inhibition of PGE2 mediated LPS-induced TNF alpha production pretreated for 30 mins using 3,3',5,5' tetramethylbiphenyl-4,4'-diamine substrate measured after 20 to 24 hrs by immunoassay; assay type: tissue-based
# In short: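 Pooled heparinized blood from volunteer donors (no NSAIDs or celecoxib for 48 h, no glucocorticoids for 2 weeks). Compounds added in triplicate as 7-point curves from DMSO stocks at 100× final, preincubated 30 min at 37 °C under 5% CO2. Stimulated with LPS ± PGE2 (final 10 nM), incubated 20–24 h, plasma TNFα read by ELISA at A450–A650. IC50 from sigmoidal fit, reported as geometric mean ± SD.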
# [3] = molecular target: T1, Prostaglandin E2 receptor EP4 subtype; test: Antagonist activity at human EP4 receptor in HEK293 cells assessed as inhibition of PGE2-induced cAMP accumulation; assay type: functional, cell-based
# In short: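 HEK293 cells; functional readout was inhibition of PGE2-induced cAMP accumulation. IC50 reported ± SEM, with number of experiments.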
# [4] = molecular target: T1, Prostaglandin E2 receptor EP4 subtype; test: Potency index, ratio of IC50 for CJ-023423 to IC50 for test compound against EP4 receptor in human whole blood; assay type: tissue-based
# [5] = Ratio of Cmax in rat to IC50 for EP4 in human whole blood
# [6] = Drug metabolism in rat hepatic microsomes incubated for 30 mins in presence of NADPH; assay type: ADME, Microsome; conditions: liver microsomes, read-out: Drug metabolism
# In short: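 Compound incubated 30 min with rat liver microsomes and NADPH; percent metabolized reported.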
# [7] = Cmax in rat at 5 mg/kg, po; assay type: ADME, organism-based; set-up: dose 5 mg/kg, route oral; conditions: in vivo
# [8] = Oral bioavailability in rat at 5 mg/kg; assay type: ADME, organism-based; conditions: in vivo
# [9] = Tmax in rat at 5 mg/kg, po; assay type: ADME, organism-based; conditions: in vivo
# [10] = Clearance in rat at 1 mg/kg, iv; assay type: ADME, organism-based; conditions: in vivo
# In short: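 Rat dosed intravenously at 1 mg/kg.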
# [11] = Drug metabolism in rat hepatic microsomes; assay type: ADME, Microsome; conditions: liver microsomes, read-out: Drug metabolism
# [12] = Aqueous solubility of the compound at pH 6; assay type: physicochemical; conditions: aqueous medium
# [13] = Drug metabolism in human hepatic microsomes; assay type: ADME, Microsome; conditions: liver microsomes, read-out: Drug metabolism
# [14] = molecular target: T2, Prostaglandin E2 receptor EP1 subtype (Homo sapiens, UniProt P34995); test: Antagonist activity at human EP1 receptor
# T2 sequence (P34995 whole entry): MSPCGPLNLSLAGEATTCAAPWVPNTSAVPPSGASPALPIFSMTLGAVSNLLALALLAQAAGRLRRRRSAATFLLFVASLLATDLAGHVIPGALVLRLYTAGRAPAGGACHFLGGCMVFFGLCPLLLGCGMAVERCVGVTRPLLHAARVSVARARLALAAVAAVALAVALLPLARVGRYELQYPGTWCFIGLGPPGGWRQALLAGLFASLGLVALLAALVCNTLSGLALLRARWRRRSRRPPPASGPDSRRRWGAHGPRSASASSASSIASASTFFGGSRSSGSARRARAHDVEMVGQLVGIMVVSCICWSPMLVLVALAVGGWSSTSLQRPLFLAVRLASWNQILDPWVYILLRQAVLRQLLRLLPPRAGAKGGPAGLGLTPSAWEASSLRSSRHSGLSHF
# [15] = molecular target: Prostaglandin E2 receptor EP2 subtype (Homo sapiens, UniProt P43116); test: Antagonist activity at human EP2 receptor
# Prostaglandin E2 receptor EP2 subtype, sequence (P43116 whole entry): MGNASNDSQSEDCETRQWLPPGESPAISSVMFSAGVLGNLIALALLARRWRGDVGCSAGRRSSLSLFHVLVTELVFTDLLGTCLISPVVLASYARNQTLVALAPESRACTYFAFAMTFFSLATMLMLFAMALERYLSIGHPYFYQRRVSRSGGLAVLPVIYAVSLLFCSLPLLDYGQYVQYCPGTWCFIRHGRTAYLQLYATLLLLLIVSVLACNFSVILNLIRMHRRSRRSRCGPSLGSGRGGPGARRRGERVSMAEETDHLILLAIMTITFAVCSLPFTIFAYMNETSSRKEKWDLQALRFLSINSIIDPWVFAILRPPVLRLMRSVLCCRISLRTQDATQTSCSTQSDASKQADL
# Cytochrome P450 2B6 = molecular target: T3, Cytochrome P450 2B6 (Homo sapiens, UniProt P20813); test: Inhibition of CYP2B6 (unknown origin); assay type: ADME
# T3 sequence (P20813 whole entry): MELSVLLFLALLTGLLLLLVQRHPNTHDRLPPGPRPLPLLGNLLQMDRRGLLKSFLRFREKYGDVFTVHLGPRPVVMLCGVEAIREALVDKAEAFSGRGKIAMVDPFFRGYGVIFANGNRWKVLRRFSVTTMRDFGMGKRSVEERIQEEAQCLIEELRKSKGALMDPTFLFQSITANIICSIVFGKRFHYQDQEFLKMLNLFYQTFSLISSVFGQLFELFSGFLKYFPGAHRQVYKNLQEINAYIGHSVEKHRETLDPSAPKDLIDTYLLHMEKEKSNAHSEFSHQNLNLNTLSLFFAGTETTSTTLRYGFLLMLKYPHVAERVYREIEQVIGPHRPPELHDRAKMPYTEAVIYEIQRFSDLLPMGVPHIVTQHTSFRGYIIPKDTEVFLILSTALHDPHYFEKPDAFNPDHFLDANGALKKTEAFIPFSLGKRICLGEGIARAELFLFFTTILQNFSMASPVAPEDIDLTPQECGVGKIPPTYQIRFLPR
# Cytochrome P450 3A4 = Cytochrome P450 3A4 (Homo sapiens, UniProt P08684); test: Inhibition of CYP3A4 (unknown origin); assay type: ADME
# Cytochrome P450 3A4, sequence (P08684 whole entry): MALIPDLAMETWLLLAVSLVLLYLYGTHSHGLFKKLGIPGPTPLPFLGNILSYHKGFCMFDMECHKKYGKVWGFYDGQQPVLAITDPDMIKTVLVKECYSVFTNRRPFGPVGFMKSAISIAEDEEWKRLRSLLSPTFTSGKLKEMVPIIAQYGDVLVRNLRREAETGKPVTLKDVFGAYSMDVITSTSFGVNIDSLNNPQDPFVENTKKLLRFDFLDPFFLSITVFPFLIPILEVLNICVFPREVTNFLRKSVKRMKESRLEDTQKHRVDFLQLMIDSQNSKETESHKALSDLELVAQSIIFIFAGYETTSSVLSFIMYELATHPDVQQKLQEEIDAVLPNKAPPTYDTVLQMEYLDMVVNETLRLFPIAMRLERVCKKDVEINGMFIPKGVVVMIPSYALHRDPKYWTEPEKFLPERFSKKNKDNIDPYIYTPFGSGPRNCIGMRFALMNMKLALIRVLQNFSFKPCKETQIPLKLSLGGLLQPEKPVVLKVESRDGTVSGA
# Cytochrome P450 2D6 = Cytochrome P450 2D6 (Homo sapiens, UniProt P10635); test: Inhibition of CYP2D6 (unknown origin); assay type: ADME
# Cytochrome P450 2D6, sequence (P10635 whole entry): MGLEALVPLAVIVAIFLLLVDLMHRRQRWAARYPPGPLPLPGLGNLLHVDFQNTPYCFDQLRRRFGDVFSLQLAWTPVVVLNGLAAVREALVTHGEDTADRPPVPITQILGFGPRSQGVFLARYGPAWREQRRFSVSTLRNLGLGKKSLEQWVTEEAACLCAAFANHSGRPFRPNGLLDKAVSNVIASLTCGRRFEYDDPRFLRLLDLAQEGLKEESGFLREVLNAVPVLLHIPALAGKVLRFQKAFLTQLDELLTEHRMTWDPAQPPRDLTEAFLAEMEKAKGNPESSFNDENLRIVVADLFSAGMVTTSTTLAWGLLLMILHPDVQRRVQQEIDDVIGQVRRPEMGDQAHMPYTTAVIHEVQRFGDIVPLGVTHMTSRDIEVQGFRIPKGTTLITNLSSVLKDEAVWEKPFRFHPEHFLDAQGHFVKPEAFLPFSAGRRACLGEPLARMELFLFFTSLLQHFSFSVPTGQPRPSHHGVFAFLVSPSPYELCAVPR
# [16] = molecular target: T4, Prostaglandin E2 receptor EP3 subtype (Homo sapiens, UniProt P43115); test: Antagonist activity at human EP3 receptor
# T4 sequence (P43115 whole entry): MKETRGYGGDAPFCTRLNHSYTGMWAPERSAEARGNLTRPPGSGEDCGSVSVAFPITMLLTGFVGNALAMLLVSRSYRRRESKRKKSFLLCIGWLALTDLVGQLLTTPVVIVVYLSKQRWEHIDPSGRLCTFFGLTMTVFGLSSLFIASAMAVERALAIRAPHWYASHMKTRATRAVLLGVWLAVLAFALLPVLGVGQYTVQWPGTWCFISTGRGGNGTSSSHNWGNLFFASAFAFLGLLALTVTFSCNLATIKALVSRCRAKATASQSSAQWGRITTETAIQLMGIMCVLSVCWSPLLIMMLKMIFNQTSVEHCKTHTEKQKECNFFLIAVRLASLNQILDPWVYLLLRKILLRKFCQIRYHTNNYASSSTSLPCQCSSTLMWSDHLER
# Cytochrome P450 1A2 = molecular target: T5, Cytochrome P450 1A2 (Homo sapiens, UniProt P05177); test: Inhibition of CYP1A2 (unknown origin); assay type: ADME
# T5 sequence (P05177 whole entry): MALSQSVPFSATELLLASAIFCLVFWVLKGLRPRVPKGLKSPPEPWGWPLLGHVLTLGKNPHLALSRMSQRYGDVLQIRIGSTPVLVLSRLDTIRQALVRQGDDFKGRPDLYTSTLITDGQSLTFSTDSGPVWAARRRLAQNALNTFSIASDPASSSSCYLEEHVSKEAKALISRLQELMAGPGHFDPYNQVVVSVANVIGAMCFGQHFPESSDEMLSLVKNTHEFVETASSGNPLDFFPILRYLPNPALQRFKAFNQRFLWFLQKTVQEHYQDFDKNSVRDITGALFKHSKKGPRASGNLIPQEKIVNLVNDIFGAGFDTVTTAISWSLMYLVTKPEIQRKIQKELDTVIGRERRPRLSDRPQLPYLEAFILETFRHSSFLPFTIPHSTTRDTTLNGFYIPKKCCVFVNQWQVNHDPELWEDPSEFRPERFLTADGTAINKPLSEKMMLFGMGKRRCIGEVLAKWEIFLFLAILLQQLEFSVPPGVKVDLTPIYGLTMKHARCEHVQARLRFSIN
# Cytochrome P450 2C8 = molecular target: T6, Cytochrome P450 2C8 (Homo sapiens, UniProt P10632); test: Inhibition of CYP2C8 (unknown origin); assay type: ADME
# T6 sequence (P10632 whole entry): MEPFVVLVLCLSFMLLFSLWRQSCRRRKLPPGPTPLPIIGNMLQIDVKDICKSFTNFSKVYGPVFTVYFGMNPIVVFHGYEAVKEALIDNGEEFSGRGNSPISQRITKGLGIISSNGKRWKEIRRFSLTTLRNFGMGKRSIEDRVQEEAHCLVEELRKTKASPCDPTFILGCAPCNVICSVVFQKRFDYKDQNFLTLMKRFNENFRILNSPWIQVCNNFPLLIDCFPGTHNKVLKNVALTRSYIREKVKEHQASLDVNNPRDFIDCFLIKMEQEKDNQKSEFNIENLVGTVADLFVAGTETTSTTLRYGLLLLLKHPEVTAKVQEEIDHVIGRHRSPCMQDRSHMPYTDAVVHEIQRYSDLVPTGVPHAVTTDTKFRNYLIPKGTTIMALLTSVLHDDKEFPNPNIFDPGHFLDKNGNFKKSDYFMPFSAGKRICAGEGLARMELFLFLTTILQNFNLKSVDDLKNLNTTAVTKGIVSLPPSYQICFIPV
# Cytochrome P450 2C9 = Cytochrome P450 2C9 (Homo sapiens, UniProt P11712); test: Inhibition of CYP2C9 (unknown origin); assay type: ADME
# Cytochrome P450 2C9, sequence (P11712 whole entry): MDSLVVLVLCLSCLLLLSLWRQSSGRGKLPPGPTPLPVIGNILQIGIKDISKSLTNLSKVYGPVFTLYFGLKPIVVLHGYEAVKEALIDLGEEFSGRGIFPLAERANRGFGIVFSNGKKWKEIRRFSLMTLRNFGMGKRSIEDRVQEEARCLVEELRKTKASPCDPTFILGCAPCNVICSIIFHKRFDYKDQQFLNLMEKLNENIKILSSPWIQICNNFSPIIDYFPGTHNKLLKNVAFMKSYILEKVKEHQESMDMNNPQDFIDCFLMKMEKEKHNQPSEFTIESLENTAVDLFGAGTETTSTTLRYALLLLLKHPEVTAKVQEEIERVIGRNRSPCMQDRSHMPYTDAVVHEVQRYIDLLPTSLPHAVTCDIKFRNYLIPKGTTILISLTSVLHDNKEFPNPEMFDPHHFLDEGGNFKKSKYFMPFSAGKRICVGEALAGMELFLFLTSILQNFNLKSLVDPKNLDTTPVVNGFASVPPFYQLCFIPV
# Cytochrome P450 2C19 = Cytochrome P450 2C19 (Homo sapiens, UniProt P33261); test: Inhibition of CYP2C19 (unknown origin); assay type: ADME
# Cytochrome P450 2C19, sequence (P33261 whole entry): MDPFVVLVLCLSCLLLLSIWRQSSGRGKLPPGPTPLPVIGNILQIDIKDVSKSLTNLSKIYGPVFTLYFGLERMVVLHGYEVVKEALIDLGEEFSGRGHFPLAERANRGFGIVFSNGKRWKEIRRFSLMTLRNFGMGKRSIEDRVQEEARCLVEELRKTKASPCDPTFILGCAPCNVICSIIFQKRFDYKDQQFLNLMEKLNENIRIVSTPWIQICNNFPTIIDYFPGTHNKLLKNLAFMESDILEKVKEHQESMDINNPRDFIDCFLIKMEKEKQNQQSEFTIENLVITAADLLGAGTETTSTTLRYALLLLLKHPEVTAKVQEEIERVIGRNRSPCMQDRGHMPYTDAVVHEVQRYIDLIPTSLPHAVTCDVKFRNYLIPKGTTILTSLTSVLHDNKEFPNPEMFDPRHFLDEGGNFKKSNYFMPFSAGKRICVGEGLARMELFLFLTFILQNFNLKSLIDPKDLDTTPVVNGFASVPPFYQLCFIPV
# T1 sequence (P35408 whole entry): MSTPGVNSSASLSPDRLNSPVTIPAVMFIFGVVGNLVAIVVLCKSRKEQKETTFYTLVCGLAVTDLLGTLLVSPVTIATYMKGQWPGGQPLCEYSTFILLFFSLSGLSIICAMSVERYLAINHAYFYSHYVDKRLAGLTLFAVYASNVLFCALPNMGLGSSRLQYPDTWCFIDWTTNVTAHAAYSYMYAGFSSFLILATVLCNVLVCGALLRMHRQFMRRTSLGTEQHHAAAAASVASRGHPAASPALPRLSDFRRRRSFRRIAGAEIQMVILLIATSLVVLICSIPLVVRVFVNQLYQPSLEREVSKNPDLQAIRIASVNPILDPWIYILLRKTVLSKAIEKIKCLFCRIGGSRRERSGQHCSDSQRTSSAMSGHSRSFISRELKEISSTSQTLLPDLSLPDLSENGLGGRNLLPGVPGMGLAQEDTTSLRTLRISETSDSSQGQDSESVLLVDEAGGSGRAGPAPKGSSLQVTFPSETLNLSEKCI
smiles,measurement,setting,value
Cc1ccc(C(=O)O)c(C)c1NC(=O)c1cc(-c2cccc(CO)c2)nc2ccccc12,Ki,[1],17 nM
same,IC50,[2],312 nM
same,IC50,[3],5.2 nM
same,Ratio IC50,[4],> 5
Cc1cc(C(=O)O)cc(C)c1NC(=O)c1cc(-c2cccc(CO)c2)cc2ccccc12,Ki,[1],3.54 nM
same,IC50,[2],136 nM
same,IC50,[3],1.11 nM
Cc1ccc(C(=O)O)c(C)c1NC(=O)c1cc(-c2cccc(CO)c2)cc2ccccc12,Ratio,[5],33
same,metabolised at 0.5 h,[6],< 1%
same,Cmax,[7],85.7 ng/mL
same,Ki,[1],1.98 nM
same,bioavailability,[8],6%
same,IC50,[2],6.2 nM
same,IC50,[3],2.42 nM
same,Tmax,[9],15 min
same,clearance,[10],23.8 mL/min/kg
same,Ratio IC50,[4],> 250
CCc1nc2c(C)nc(C)cc2n1-c1ccc(CCNC(=O)NS(=O)(=O)c2ccc(C)cc2)cc1 [GRAPIPRANT],metabolised,[11],5%
same,solubility,[12],977 µg/mL
same,metabolised,[13],2%
same,IC50,[2],1520 nM
Cc1cccc(C)c1NC(=O)c1cc(-c2ccccc2)nc2ccccc12,metabolised,[11],64%
same,solubility,[12],< 1 µg/mL
same,Ki,[1],512 nM
same,metabolised,[13],71%
same,IC50,[2],> 30000 nM
same,IC50,[3],128 nM
Cc1ccc(C(=O)O)c(C)c1NC(=O)c1cc(-c2ccccc2)cc2ccccc12,Ki,[1],6.72 nM
same,IC50,[2],577 nM
same,IC50,[3],5.65 nM
Cc1ccc(C(=O)O)c(C)c1NC(=O)c1cc(-c2cccc(Cl)c2)cc2ccccc12,Ratio,[5],104
same,IC50,[14],> 25000 nM
same,Ki,[14],> 19500 nM
same,metabolised at 0.5 h,[6],7%
same,IC50,[15],3700 nM
same,Ki,[15],2800 nM
same,Cmax,[7],10900 ng/mL
same,IC50,Cytochrome P450 2B6,> 10000 nM
same,Ki,[1],3.49 nM
same,IC50,Cytochrome P450 3A4,> 10000 nM
same,bioavailability,[8],100%
same,IC50,[2],243 nM
same,IC50,[3],3.62 nM
same,IC50,Cytochrome P450 2D6,> 10000 nM
same,IC50,[16],> 25000 nM
same,Ki,[16],> 17500 nM
same,IC50,Cytochrome P450 1A2,> 10000 nM
same,Tmax,[9],60 min
same,clearance,[10],1.9 mL/min/kg
same,IC50,Cytochrome P450 2C8,> 10000 nM
same,IC50,Cytochrome P450 2C9,> 10000 nM
same,IC50,Cytochrome P450 2C19,> 10000 nM
Cc1cc(C(=O)O)cc(C)c1NC(=O)c1cc(-c2cccc(CO)c2)nc2ccccc12,Ratio,[5],0.2
same,metabolised at 0.5 h,[6],< 1%
same,Cmax,[7],42.3 ng/mL
same,Ki,[1],52.3 nM
same,bioavailability,[8],3%
same,IC50,[2],501 nM
same,IC50,[3],3.08 nM
same,Tmax,[9],15 min
same,clearance,[10],59.6 mL/min/kg
Cc1cc(C(=O)O)cc(C)c1NC(=O)c1cc(-c2ccccc2)cc2ccccc12,Ki,[1],8.04 nM
same,IC50,[2],623 nM
same,IC50,[3],3.48 nM
Cc1cccc(C)c1NC(=O)c1cc(-c2ccc(C(=O)O)cc2)nc2ccccc12,Ki,[1],> 19200 nM
same,IC50,[2],> 30000 nM
same,IC50,[3],> 25000 nM
Cc1cc(C(=O)O)cc(C)c1NC(=O)c1cc(-c2ccccc2)nc2ccccc12,Ki,[1],39.2 nM
same,IC50,[2],1980 nM
same,IC50,[3],11.2 nM
